Data from ChEMBL document CHEMBL1143381 (J Med Chem, 2009).
The source made the active and inactive calls. No cut-off for these calls is given here.

Experiments:
K562 [1] = assay: Reversal of P-glycoprotein-mediated multidrug resistance in human anthracycline-resistant K562 cells assessed as drug level causing 50% increase in nuclear concentration of pirarubicin by spectrofluorimetry; format: cell-based
Outline: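 K562/DOX cells were grown in RPMI 1640 with 10% FCS at 37 °C, 5% CO2, and kept resistant by a monthly 3-day exposure to 400 nM doxorubicin. Cultures were started at 5 × 10^5 cells/mL and used 24 h later. Pirarubicin uptake was followed as fluorescence decrease at 590 nm (ex 480 nm) in 2 mL buffer at 37 °C.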

K562 [2] = assay: Cytotoxicity against human doxorubicin-sensitive K562 cells after 72 hrs by MTT assay; format: functional, cell-based; conditions: K562, 72 h
Outline: (§1)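 MTT assay: cells seeded at 3000/well with doxorubicin (0.001–0.1 µM in K562; 0.1–10 µM in K562/DOX), alone or with modulator, for 72 h at 37 °C. Doxorubicin IC50 is the 50% drop in MTT conversion versus untreated cells, read from plots. RF is the IC50 without modulator divided by the IC50 with modulator. Values are mean ± SE of ≥3 runs, or mean of two runs, in quadruplicate cultures.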

K562 [3] = assay: Cytotoxicity against human doxorubicin-resistant K562 cells expressing Pgp after 72 hrs by MTT assay; format: functional, cell-based; conditions: K562, 72 h; outline: as §1
K562 [4] = assay: Cytotoxicity against human doxorubicin-resistant K562 cells expressing Pgp assessed as cell viability by trypan blue exclusion assay; format: functional
K562 [5] = assay: Potentiation of doxorubicin-induced growth inhibition in human doxorubicin-resistant K562 cells expressing Pgp at 1 uM after 72 hrs by MTT assay; format: functional, cell-based; outline: as §1
K562 [6] = assay: Potentiation of doxorubicin-induced growth inhibition in human doxorubicin-resistant K562 cells expressing Pgp at 3 uM after 72 hrs by MTT assay; format: functional, cell-based; outline: as §1

## COc1ccc(C(C#N)(CCCNCc2c3ccccc3cc3ccccc23)C(C)C)cc1OC (configuration not stated)
K562 [1]
  Activity: 0.05 µM

## COc1cc(C(=O)OCCCN(C)CCCOC(=O)c2c3ccccc3cc3ccccc23)cc(OC)c1OC
K562 [1]
  Activity: 0.6 µM

## COc1cccc2c1C(=O)c1c(O)c3c(c(O)c1C2=O)C[C@@](O)(C(=O)CO)C[C@@H]3O[C@H]1C[C@H](N)[C@H](O)[C@H](C)O1 [DOXORUBICIN]
K562 [2]
  IC50: 0.032 µM
K562 [3]
  IC50: 2.84 µM

## COc1ccc(CCN(C)CCCC(C#N)(c2ccc(OC)c(OC)c2)C(C)C)cc1OC (configuration not stated)
K562 [4]
  Activity: >95%
K562 [5]
  Activity: Active
K562 [6]
  Activity: Active
